Measured values as given in publication PMC4804314 (Pharmacology Research & Perspectives, 2016).

What was measured:
[1] = Plasma pharmacokinetics in mouse after i.v. bolus; assay type: in vivo, mouse (NMRI); conditions: for level at 0.1 h / level at 0.25 h / level at 2 h: NMRI, plasma
Outline: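 Male and female NMRI mice, i.v. bolus of [14C]-test compound, 2.5 mg/kg (4.2 μmol/kg). Blood was taken by exsanguination under anesthesia (n = 3/time point) and spun 2 min at 10,000g. Plasma was counted by LSC from predose to 72 h. A separate unlabeled-dose study gave plasma from predose to 8 h for parent by validated LC/MS/MS. Noncompartmental analysis was used, with clearance related to hepatic blood flow.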

[2] = tested on: human suspension hepatocytes; assay: Uptake into human suspension hepatocytes; assay type: in vitro ADME
Outline: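 Cryopreserved human hepatocytes in suspension, transporter function verified by the supplier. Test compound was applied at 10 μmol/L, 250 μmol/L and 10 mmol/L for 1 to 30 or 90 min. Cells were separated from buffer by the oil-layer method, and drug in both compartments was quantified over time by LC/MS/MS. Nonspecific transporter inhibition used rifampicin 20 μmol/L, cyclosporine A 20 μmol/L and quinidine 100 μmol/L.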

[3] = tested on: sandwich‐cultured mouse (NMRI) hepatocytes; assay: Hepatobiliary disposition in sandwich-cultured mouse hepatocytes; assay type: in vitro ADME; conditions: for BEI / CLbiliary / Intracellular concentration / Cellular accumulation Avg. / Total accumulation Avg.: 20 min; for Cellular accumulation Avg. / Total accumulation Avg.: mean ± SD of triplicate wells
[4] = Distribution of radioactivity in pigmented mice; assay type: in vivo; conditions: eyes and skin
[5] = Plasma pharmacokinetics in rabbit after i.v. infusion; assay type: in vivo, Chinchilla rabbit
Outline: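 Chinchilla rabbits received a 4-h infusion into the ear vein at 50, 150 or 450 mg/kg/d. Plasma was sampled before and at 2, 4, 4.25, 4.5, 5, 7 and 10 h after infusion start.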

[6] = Excretion of total radioactivity in mouse; assay type: in vivo, mouse (NMRI)
Outline: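 Male and female NMRI mice got an i.v. bolus of [14C]-test compound, 2.5 mg/kg. Urine and feces were collected 0–8 h, 8–24 h, then every 24 h to 120 h. Urine from timed pooled samples (n = 3) was counted by LSC. Feces were homogenized in water with carboxymethylcellulose, and 1 g aliquots were dried at 60°C/12 h and combusted. Minced carcasses (0.5 g aliquots) and tail segments were combusted for residual radioactivity.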

[7] = tested on: sandwich‐cultured hepatocytes; assay: Cytotoxicity test with lactate dehydrogenase; assay type: cell-based; conditions: 250 μmol/L, up to 24 h
[8] = Excretion of total radioactivity in monkey; assay type: in vivo, Cynomolgus monkey (Macaca fascicularis)
Outline: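 Female Cynomolgus monkeys (n = 3) got a single i.v. bolus of [14C]-test compound, 2.0 mg/kg. Urine and feces were collected 0–8 h, 8–24 h, then in 24-h intervals to 120 h. Both were counted by LSC as in the mouse study, with feces dried and combusted first. Excretion was expressed as % of radioactive dose.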

Compound: CC(C)[C@H]1C(=O)N[C@@H](CCCN=C(N)N)C(=O)NCC(=O)N[C@@H](CC(=O)O)C(=O)N[C@H](Cc2ccccc2)C(=O)N1C [cilengitide, cyclo‐(Asp‐D‐Phe‐N‐MeVal‐Arg‐Gly)]
- clearance as share of hepatic blood flow (hbf) ([1]; female mice): 60%
- level at 0.1 h ([1]; female, mouse, iv, 2.5 mg/kg): 2.49 µg/mL
- level at 0.25 h ([1]; female, mouse, iv, 2.5 mg/kg): 0.448 µg/mL
- level at 2 h ([1]; female, mouse, iv, 2.5 mg/kg): 0.0063 µg/mL
- clearance as share of hepatic blood flow (hbf) ([1]; male mice): 105%
- level at 0.1 h ([1]; male, mouse, iv, 2.5 mg/kg): 1.24 µg/mL
- level at 0.25 h ([1]; male, mouse, iv, 2.5 mg/kg): 0.439 µg/mL
- level at 2 h ([1]; male, mouse, iv, 2.5 mg/kg): 0.008 µg/mL
- clearance ([1]; mouse, in vivo, Plasma CL, value used for allometry): 3.81 L/h/kg
- Vd ([1]; mouse, in vivo, Vdss, range over both species (mouse and monkey)): 0.32 to 1.6 L/kg
- AUC ([1]; mouse, in vivo, iv, 2.5 mg/kg, AUC0‐∞ of parent drug, male mice, 2.5 mg/kg i.v.): 0.44 µg·h/mL
- Vd ([1]; mouse, in vivo, iv, 2.5 mg/kg, apparent Vdss, female mice, 2.5 mg/kg i.v.): 0.56 L/kg
- Vd ([1]; mouse, in vivo, iv, 2.5 mg/kg, apparent Vdss, male mice, 2.5 mg/kg i.v.): 1.6 L/kg
- clearance ([1]; mouse, in vivo, iv, 2.5 mg/kg, plasma clearance, female mice, 2.5 mg/kg i.v.): 3.2 L/h/kg
- clearance ([1]; mouse, in vivo, iv, 2.5 mg/kg, plasma clearance, male mice, 2.5 mg/kg i.v.): 5.68 L/h/kg
- half-life ([1]; mouse, in vivo, t1/2, mouse, value used for allometry): 20.4 min
- active uptake in human hepatocytes [2]: no active uptake
- dependency of uptake on drug concentration ([2]; 10 μmol/L, 250 μmol/L and 10 mmol/L): no clear dependency on drug concentration
- effect of inhibitor cocktail on distribution into hepatocytes ([2]; 20 μmol/L rifampicin, 20 μmol/L cyclosporine A, 100 μmol/L quinidine): no relevant inhibition
- time after which distribution into hepatocytes was almost complete ([2]; human suspension hepatocytes): 1 to 4 min
- uptake into human hepatocytes ([2]; suspension, 10 μmol/L, 250 μmol/L and 10 mmol/L): minor
- uptake into hepatocytes [3]: fairly robust
- BEI ([3]; 10 μmol/L): 29.3%
- CLbiliary ([3]; 10 μmol/L): 0.0421 L/h/kg
- Intracellular concentration ([3]; 10 μmol/L): 4.13 µM
- Cellular accumulation Avg. ([3]; 10 μmol/L): 33.3 ± 1.4 pmol/mg
- Total accumulation Avg. ([3]; 10 μmol/L): 47.1 ± 1.7 pmol/mg
- BEI ([3]; 250 μmol/L): 43.3%
- CLbiliary ([3]; 250 μmol/L): 0.164 L/h/kg
- Intracellular concentration ([3]; 250 μmol/L): 219 µM
- Cellular accumulation Avg. ([3]; 250 μmol/L): 1768 ± 14 pmol/mg
- Total accumulation Avg. ([3]; 250 μmol/L): 3115 ± 32 pmol/mg
- biliary efflux (BEI) ([3]; 10 and 250 μmol/L): 30–40%
- intracellular concentration (Cic) ([3]; exposure 10 μmol/L): 4.13 µmol/L
- intracellular concentration (Cic) ([3]; exposure 250 μmol/L): 219 µmol/L
- melanin binding [4]: no relevant melanin binding
- level at 4 h ([5]; Chinchilla, rabbit, plasma, iv, 50 mg/kg): 34.2 to 38.5 µg/mL
- clearance in comparison to hbf ([5]; female rabbits): ~15%
- clearance ([5]; rabbit, in vivo): 0.36 L/h/kg
- half-life ([5]; rabbit, in vivo, 450 mg/kg, apparent half‐life, rabbit, 450 mg/kg dose group): ~60 min
- extent of renal excretion [6]: 10%
- cell toxicity (LDH in cell culture medium) [7]: does not cause cell toxicity
- extent of renal excretion [8]: 56%
